Marks after values point to notes of the source that are not given here.
Columns and labels:
[1] = tested on: patients with advanced solid tumors; settings: given twice daily on a continuous schedule (every 12 h); mainly Caucasian patients; cited from earlier work
[2] = Plasma pharmacokinetics, LC-MS/MS, non-compartmental analysis; assay type: in vivo, human; settings: for CL/F / RAUC (accumulation ratio for AUC0–12): abemaciclib, geometric mean (% CV); for half-life / Cmax / AUC(0-inf) / AUC(0-t) / Vd/F: human, plasma; for Cmax: Mean abemaciclib Cmax
In short: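 Oral test compound, 150 or 200 mg. Plasma was sampled at 1–72 h after a single dose (Cycle 1 Day 1) and at 1–24 h after twice-daily dosing (Day 31), with doses held during sampling. Parent and two major active metabolites were measured by validated LC-MS/MS. Non-compartmental analysis; total active analytes summed. RAUC compares steady-state AUC0–12 with single-dose values. Descriptive statistics by dose.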

[3] = tested on: CDK 4; settings: in vitro; cited from earlier work

CCN1CCN(Cc2ccc(Nc3ncc(F)c(-c4cc(F)c5nc(C)n(C(C)C)c5c4)n3)nc2)CC1 [abemaciclib]
Maximum tolerated dose (MTD) [1]: 200 mg
CL/F ([2]; single oral dose 150 mg (C1D1), N 12): 22.1 (63) L/h
CL/F ([2]; single oral dose 200 mg (C1D1), N 13): 26.4 (74) L/h
RAUC (accumulation ratio for AUC0–12) ([2]; steady state (C1D31) 150 mg every 12 h, n = 5): 1.57 (106)^b
RAUC (accumulation ratio for AUC0–12) ([2]; steady state (C1D31) 200 mg every 12 h, N 10): 2.10 (69)
half-life ([2]; oral, 200 mg): ~24 h
Cmax ([2]; oral, 200 mg, after multiple doses of 150 or 200 mg): 260 to 320 ng/mL
Cmax ([2]; oral, after a single dose): 200 ng/mL
AUC(0-inf) ([2]; po, 150 mg): 6790 ng·h/mL
AUC(0-t) ([2]; po, 150 mg): 1700 ng·h/mL
Vd/F ([2]; po, 150 mg): 767 L
half-life ([2]; po, 150 mg): 22.4 h
AUC(0-inf) ([2]; po, 200 mg): 7580 ng·h/mL
AUC(0-t) ([2]; po, 200 mg): 1740 ng·h/mL
Vd/F ([2]; po, 200 mg): 955 L
half-life ([2]; po, 200 mg): 22.8 h
Greater potency against CDK 4 than against CDK 6 [3]: 14 times

Reference: PMC7935732 (Targeted Oncology, 2021)
